Assay results gathered from unrelated publications.
Lines come from different studies, so protocols differ.
Target: Kappa-type opioid receptor (OPRK1, Homo sapiens, UniProt P41145)

COc1ncccc1-c1cnn2ccc(N3CCN(C(=O)OC(C)C)CC3)nc12 — IC50 (cell-free assay): > 30000 nM
COc1ccc(C(=O)Nc2ccccc2CCC2CCCCN2C)cc1 (stereo not shown) — IC50 (ligand displacement, radioligand): 3600 nM
C[C@H]1[C@H]2Cc3ccc(O)cc3[C@]1(C)CCN2CC1CC1 — Ki (cell-free assay): 0.95 nM
Cc1ccccc1Cc1ccc2c(c1)CN(C(=O)[C@@H](N)Cc1c(C)cc(O)cc1C)CC2 — Ki (ligand displacement, radioligand; cell membranes): 1.2 nM
CCCO[C@@]12Cc3cc(-c4ccccc4)cnc3[C@@H]3Oc4c(O)ccc5c4[C@@]31CCN(CC1CC1)[C@@H]2C5 — Ki (cell-free assay): 252 nM
CC(CCc1ccc(O)cc1)NCCc1ccc(O)c(O)c1 (stereo not shown) — IC50 (ligand displacement, radioligand): 5300 nM
Cc1cc(O)cc(C)c1C[C@H](N)C(=O)N1CCc2ccc(Cc3ccc(N)cc3)cc2C1 — Ki (ligand displacement, radioligand; cell membranes): 91 nM
COC(=O)/C=C/C(=O)N[C@@H]1CC[C@@]2(O)[C@H]3Cc4ccc(O)c5c4[C@@]2(CCN3CC2CC2)[C@H]1O5 — IC50 (ligand displacement, radioligand; cell membranes): 7.78 nM
Cc1cc(O)cc(C)c1C[C@H](N)C(=O)N1CCc2ccc(Cc3cccc([N+](=O)[O-])c3)cc2C1 — Ki (ligand displacement, radioligand; cell membranes): 2.5 nM
Cc1cc(O)cc(C)c1C[C@H](N)C(=O)N1Cc2ccccc2CC1C(=O)NCC(=O)NC(Cc1ccc(Cl)cc1)C(=O)N(C)CCC[C@@]1(c2ccc(F)cc2)OCc2cc(C#N)ccc21 (stereo in doubt) — Ki (cell-free assay): 91 nM
CN[C@]1(c2ccccc2Cl)CCCCC1=O — IC50 (ligand displacement, radioligand): 13000 nM
Cc1cc(O)cc(C)c1C[C@H](N)C(=O)N[C@H](C)C(=O)NCC(=O)N[C@@H](Cc1ccc(Cl)cc1)C(=O)N(C)CCC[C@@]1(c2ccc(F)cc2)OCc2cc(C#N)ccc21 — Ki (cell-free assay): 37 nM
COC(=O)C(c1ccccc1)C1CCCCN1 (stereo not shown) — IC50 (ligand displacement, radioligand): 6900 nM
